From ChEMBL document CHEMBL4411311, “Exploration of novel macrocyclic dipeptide N-benzyl amides as proteasome inhibitors” (Eur J Med Chem, 2019)

Key:
[1] = molecular target: T1, Proteasome Macropain subunit MB1 (Homo sapiens, UniProt P28074); assay: Inhibition of human hepatic cell derived 20s constitutive proteasome beta5 chymotrypsin-like activity using Suc-WLA-AMC as substrate preincubated for 15 mins followed by substrate addition and measured after 60 mins by fluorescence assay
T1 sequence (P28074 whole entry): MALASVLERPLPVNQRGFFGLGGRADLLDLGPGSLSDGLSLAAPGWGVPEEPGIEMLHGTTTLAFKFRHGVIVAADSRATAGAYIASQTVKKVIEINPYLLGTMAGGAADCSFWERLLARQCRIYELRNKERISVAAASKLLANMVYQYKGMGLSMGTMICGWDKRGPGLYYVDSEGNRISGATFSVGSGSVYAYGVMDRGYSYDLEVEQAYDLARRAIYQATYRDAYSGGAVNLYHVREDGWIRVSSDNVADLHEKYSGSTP

[2] = system: RPMI-8226; assay: Antiproliferative activity against human RPMI8226 cells after 72 hrs by MTS assay; format: functional, cell-based; conditions: RPMI-8226, 72 h
Summary of the method: (§1)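 Cells kept at 37 °C in humidified 5% CO₂. RPMI 8226 and MM.1S were grown in RPMI-1640 with 10% FBS plus penicillin/streptomycin. Seeding per well was 5 × 10³ (RPMI 8226), 3 × 10⁴ (MM.1S) or 8 × 10³ (MV-4-11). Cells were treated with DMSO vehicle or graded concentrations, then given MTS/PMS for 2-4 h at 37 °C. OD read at 490 nm minus 690 nm background. Growth inhibition = (A_control − A_sample)/A_control; IC50 from variable-slope sigmoidal nonlinear fit.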

[3] = system: MM1.S; assay: Antiproliferative activity against human MM1S cells after 72 hrs by MTS assay; format: functional, cell-based; summary of the method: as §1
[4] = system: MV4-11; assay: Antiproliferative activity against human MV4-11 cells after 72 hrs by MTS assay; format: functional, cell-based; conditions: MV4-11, 72 h; summary of the method: as §1
[5] = molecular target: T2, Proteasome subunit beta type-9 (Homo sapiens, UniProt P28065); assay: Inhibition of human peripheral blood derived 20s immunoproteasome beta1 caspase-like activity using Suc-PAL-AMC as substrate preincubated for 15 mins followed by substrate addition and measured after 60 mins by fluorescence assay
T2 sequence (P28065 whole entry): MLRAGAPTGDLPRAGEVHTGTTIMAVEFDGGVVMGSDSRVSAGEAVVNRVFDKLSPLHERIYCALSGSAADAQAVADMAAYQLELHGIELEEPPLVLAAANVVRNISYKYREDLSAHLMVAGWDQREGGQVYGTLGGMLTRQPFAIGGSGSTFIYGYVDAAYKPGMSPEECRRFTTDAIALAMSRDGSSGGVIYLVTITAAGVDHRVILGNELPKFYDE

[6] = Inhibition of human peripheral blood derived 20s immunoproteasome beta2 trypsin-like activity using […] as substrate preincubated for 15 mins followed by substrate addition and measured after 60 mins by fluorescence assay
[7] = molecular target: T3, Proteasome subunit beta type-8 (Homo sapiens, UniProt P28062); assay: Inhibition of human peripheral blood derived 20s immunoproteasome beta5 chymotrypsin-like activity using […] as substrate preincubated for 15 mins followed by substrate addition and measured after 60 mins by fluorescence assay
T3 sequence (P28062 whole entry): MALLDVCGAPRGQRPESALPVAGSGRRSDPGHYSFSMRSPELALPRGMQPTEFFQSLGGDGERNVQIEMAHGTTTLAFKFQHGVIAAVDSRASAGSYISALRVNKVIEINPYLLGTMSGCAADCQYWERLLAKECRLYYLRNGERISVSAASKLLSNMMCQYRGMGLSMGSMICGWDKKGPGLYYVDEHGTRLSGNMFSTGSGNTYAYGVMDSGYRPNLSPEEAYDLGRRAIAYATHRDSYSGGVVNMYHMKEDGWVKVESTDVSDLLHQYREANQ

[8] = Stability in human liver microsomes assessed as parent compound remaining at 1 uM measured after 30 mins by LC-MS/MS analysis; format: ADME, Microsome; conditions: read-out: Stability
Summary of the method: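 Test compound at […] incubated with human liver microsomes (1.0 mg/mL protein) in 0.1 M PBS pH 7.4 with 1 mM NADPH. Microsomes preincubated 5 min at 37 °C; reaction started by compound addition and sampled at 0, 10, 20 and 30 min. Stopped with ice-cold methanol containing internal standard, then centrifuged at 15000g for 10 min. Supernatant analysed by LC-MS; % remaining = analyte/IS peak-area ratio relative to 0 min.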

[9] = molecular target: T4, Proteasome Macropain subunit MB1 (Homo sapiens) (UniProt P28074); assay: Inhibition of human hepatic cell derived 20s constitutive proteasome beta5 chymotrypsin-like activity at 10 uM using Suc-WLA-AMC as substrate preincubated for 15 mins followed by substrate addition and measured after 60 mins by fluorescence assay relative to control
T4 sequence (whole entry): T1 sequence (P28074 whole entry)

Compound | IC50 [1] [nM] | IC50 [2] [nM] | IC50 [3] [nM] | IC50 [4] [nM] | IC50 [5] [nM] | IC50 [6] [nM] | IC50 [7] [nM] | remaining at 0.5 h, 1 µM [8] [%] | inhibition [9] [%]
Cc1ccc(CNC(=O)[C@H]2NC(=O)[C@H](CC(=O)NCC(C)(C)C)NC(=O)c3nccn3CCCCCCCO[C@H]2C)cc1 | 50 | 27 | 220 | 208 | – | – | – | – | –
CC(C)(C)CNC(=O)C[C@@H]1NC(=O)c2ccccc2OCCCCCCOC[C@@H](C(=O)NCc2ccccc2Cl)NC1=O | 127 | 301 | 343 | 718 | – | – | – | – | –
Cc1ccc(CNC(=O)[C@@H]2COCCCCCCCc3c(cnn3C)C(=O)N[C@@H](CC(=O)NCC(C)(C)C)C(=O)N2)cc1 | 29 | 18 | 15 | 21 | > 10000 | > 10000 | 35 | ≥ 66 | –
O=C1N[C@@H](CCc2ccccc2)C(=O)N[C@H](C(=O)NCc2ccccc2Cl)COCCCCCCOc2ccccc21 | – | – | – | – | – | – | – | – | 36.7
Cc1ccc(CNC(=O)[C@@H]2COCCCCCCCn3ccnc3C(=O)N[C@@H](CC(=O)NCC(C)(C)C)C(=O)N2)cc1 | 34 | 15 | 6 | 12 | > 10000 | > 10000 | 19 | < 20 | –
CCCCCCOC[C@H](NC(=O)[C@H](CC(=O)NCC(C)(C)C)NC(=O)c1cnn(C)c1CCC)C(=O)NCc1ccc(C)cc1 | 9 | 97 | 64 | 73 | – | – | – | < 5 | –
Cc1ccc(CNC(=O)[C@@H]2COCCCCCCOc3ccccc3C(=O)N[C@@H](CC(=O)NCC(C)(C)C)C(=O)N2)cc1 | 67 | 175 | 37 | 76 | – | – | – | – | –
Cc1ccc(CNC(=O)[C@@H]2Cc3cn(c4ccccc34)CCCCCn3ccnc3C(=O)N[C@@H](CC(=O)NCC(C)(C)C)C(=O)N2)cc1 | 26 | 59 | 17 | 52 | – | – | – | – | –
COC[C@@H]1NC(=O)c2ccccc2OCCCCCCOC[C@@H](C(=O)NCc2ccccc2Cl)NC1=O | – | – | – | – | – | – | – | – | 34
CC(C)C[C@H](NC(=O)[C@H](Cc1ccccc1)NC(=O)c1cnccn1)B(O)O [BORTEZOMIB] | – | – | – | – | – | 517 | – | – | –
CC(C)(C)CNC(=O)C[C@@H]1NC(=O)c2ccccc2OCCCCCCOC[C@@H](C(=O)NCc2ccccc2)NC1=O | 660 | – | – | – | – | – | – | – | –
Cc1ccc(CNC(=O)[C@@H]2COCCCCCCOc3ccccc3C(=O)N[C@@H](CCc3ccccc3)C(=O)N2)cc1 | – | – | – | – | – | – | – | – | 38.4
Cc1ccc(CNC(=O)[C@@H]2COCCCCCCOc3c(cnn3C)C(=O)N[C@@H](CC(=O)NCC(C)(C)C)C(=O)N2)cc1 | 30 | 58 | 23 | 55 | – | – | – | – | –
CC(C)C[C@H](NC(=O)[C@H](CCc1ccccc1)NC(=O)CN1CCOCC1)C(=O)N[C@@H](Cc1ccccc1)C(=O)N[C@@H](CC(C)C)C(=O)[C@@]1(C)CO1 [CARFILZOMIB] | – | 2 | < 1 | – | – | – | – | – | –
